Among the data in ChEMBL document CHEMBL4017491, “Phthalazino[1,2-b]quinazolinones as p53 Activators: Cell Cycle Arrest, Apoptotic Response and Bak-Bcl-xl Complex Reorganization in Bladder Cancer Cells” (J Med Chem, 2017) are inhibition in vivo values, retold here.

The test system of this assay is HepG2. Kind of assay: Antitumor activity against human HepG2 cells xenografted in BALB/C nude mouse assessed as tumor growth inhibition at 6 mg/kg, ip administered every 2 days for 16 days relative to control. The class given is functional. The conditions noted are these: read-out: TGI. The procedure, abridged: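 Male BALB/C nude mice, 6 weeks old, given subcutaneous flank injection of 5 × 10^6 HepG2 cells; tumors of 80−200 mm3 randomized, n = 6/group. Dosing ip every other day, vehicle 5% DMSO in saline (v/v). Tumor length and width measured three times a week, volume V = lw2/2; growth inhibition expressed versus vehicle group. Body weight also recorded.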
On the technique in general: In xenograft studies the graft and the host belong to different species.

On to `CN(C)CCNc1nn2c(=O)c3cc(Br)ccc3nc2c2ccccc12`, for which the inhibition in vivo at 6 mg/kg stood at 43.6%.
